# Test results reported in publication PMC6338520 (Cell chemical biology, 2018).
# Key:
# mouse liver lysates = assay: Substrate hydrolysis in mouse liver homogenate with or without Palmostatin B; format: biochemical; settings: lysate 20 μg; for substrate processing by mouse liver lysates: substrate 5 μM
# Summary of the method: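 Liver from 14-week-old virgin female C57BL/6 mice, washed twice in cold PBS, minced, sonicated in cold PBS, clarified, protein quantified by BCA. Homogenate (20 μg) preincubated with DMSO or Palmostatin B (10 μM) for 30 min on ice, then fluorogenic thioester substrate or colorimetric esterase substrate 4-NPO added (5 μM). Hydrolysis plotted.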
# PC3 cell lysate = assay: QStE hydrolysis in PC3 cell lysate with inhibitors; format: biochemical, human; settings: lysate 20 μg, inhibitor 10 μM, 30 min on ice, QStE 5 μM; three replicates
# T. gondii lysates = assay: In situ depalmitoylase activity in T. gondii lysates; format: biochemical, Toxoplasma gondii; settings: ASC20KRNT 2.5 μM, Ku80 T. gondii lysate 5 μg, inhibitor 10 μM
# [1] = molecular target: T1, monoacylglycerol lipase (MGLL) (Homo sapiens, UniProt Q99685); assay: QStE hydrolysis by recombinant MGLL; format: biochemical; settings: QStE 10 μM, MGLL 500 nM
# T1 sequence (Q99685 1-303): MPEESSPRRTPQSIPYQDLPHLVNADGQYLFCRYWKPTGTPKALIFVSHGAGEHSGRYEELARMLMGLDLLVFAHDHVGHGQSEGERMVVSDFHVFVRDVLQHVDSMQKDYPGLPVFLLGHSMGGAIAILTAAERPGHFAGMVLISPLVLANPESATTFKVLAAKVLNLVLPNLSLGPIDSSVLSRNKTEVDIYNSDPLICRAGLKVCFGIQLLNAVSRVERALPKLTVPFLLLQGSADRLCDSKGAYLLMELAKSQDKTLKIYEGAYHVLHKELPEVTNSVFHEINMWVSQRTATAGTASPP
# [2] = Solubility of the quenched substrates in buffer; format: physicochemical; settings: method not described
# TgPPT1 = TgPPT1 (Toxoplasma gondii, UniProt S4UG63); assay: Steady-state kinetics of fluorogenic substrate hydrolysis by recombinant TgPPT1; format: biochemical; settings: QStE 10 μM, TgPPT1 100 nM
# [3] = tested on: HsAPT1, HsAPT2 and TgPPT1; assay: Steady-state kinetics, statement made for all three depalmitoylases together; format: biochemical; settings: all three enzymes
# phospholipase A2 (PLA2) = phospholipase A2 (PLA2) (Sus scrofa, UniProt P00592); assay: QStE hydrolysis by recombinant PLA2; format: biochemical; settings: QStE 10 μM, PLA2 500 nM
# Chain of phospholipase A2 (PLA2) (P00592 23-146): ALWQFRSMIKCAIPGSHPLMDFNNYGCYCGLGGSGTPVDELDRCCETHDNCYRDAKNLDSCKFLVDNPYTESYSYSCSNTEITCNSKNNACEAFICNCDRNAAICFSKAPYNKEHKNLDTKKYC
# HsAPT1 = HsAPT1 (Homo sapiens, UniProt O75608); assay: Steady-state kinetics of fluorogenic substrate hydrolysis by recombinant HsAPT1; format: biochemical; settings: QStE 10 μM, HsAPT1 50 nM
# Chain of HsAPT1 (O75608 whole entry): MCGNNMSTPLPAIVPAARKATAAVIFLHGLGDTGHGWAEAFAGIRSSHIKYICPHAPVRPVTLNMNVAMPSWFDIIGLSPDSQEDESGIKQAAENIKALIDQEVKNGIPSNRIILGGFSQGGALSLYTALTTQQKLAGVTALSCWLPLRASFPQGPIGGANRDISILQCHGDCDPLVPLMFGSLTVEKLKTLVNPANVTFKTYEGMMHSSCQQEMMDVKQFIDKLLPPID
structure (smiles),measurement,setting,value
"CCCCCCCC(=O)Oc1ccc([N+](=O)[O-])cc1 [4-NPO, 4-nitrophenyl octanoate]",substrate processing by mouse liver lysates,mouse liver lysates,more effectively processed
"CCCCCCCCCCCCCCCCS(=O)(=O)F [HDSF, hexadecylsulfonyl fluoride]",effect of inhibitor on QStE processing in PC3 cell lysate,PC3 cell lysate,only minor reductions
O=C(CN1CCN(C(=O)c2ccco2)CC1)Nc1cc(C(F)(F)F)ccc1Cl [ML348],effect of inhibitor on QStE processing in PC3 cell lysate,PC3 cell lysate,only minor reductions
COc1ccc(N2CCN(C(=O)c3cc4c(s3)-c3ccccc3S(=O)(=O)C4)CC2)cc1 [ML349],effect of inhibitor on QStE processing in PC3 cell lysate,PC3 cell lysate,only minor reductions
"O=S(=O)(F)Cc1ccccc1 [PMSF, phenylmethylsulfonyl fluoride]",effect of inhibitor on QStE processing in PC3 cell lysate,PC3 cell lysate,did not reduce
"CCCCCCCCCC[C@@H]1C(=O)O[C@H]1CCc1ccc(OC)c(OC)c1 [PalmB, Palmostatin B]",effect of inhibitor on activity in T. gondii lysate,T. gondii lysates,completely abolished
same,effect of inhibitor on 4-NPO processing in mouse liver lysates,"mouse liver lysates; inhibitor 10 μM, 30 min on ice, 4-NPO 5 μM",only slightly reduced
same,effect of inhibitor on QStE processing in mouse liver lysates,"mouse liver lysates; inhibitor 10 μM, 30 min on ice, QStE 5 μM",completely blocked
same,effect of inhibitor on QStE processing in PC3 cell lysate,PC3 cell lysate,completely block
"CN(C)c1ccc(/N=N/c2ccc(C(=O)NCCCn3cc(CCCCCCCCCCCCCCCC(=O)SC[C@H](NC(=O)c4cc5ccc(O)cc5oc4=O)C(=O)N4CCOCC4)nn3)cc2)cc1 [QStE, (R)-S-(2-(7-hydroxy-2-oxo-2H-chromene-3-carboxamido)-3-morpholino-3-oxopropyl) (E)-16-(1-(3-(4-((4-(dimethylamino)phenyl)diazenyl)benzamido)propyl)-1H-1,2,3-triazol-4-yl)hexadecanethioate]",QStE hydrolysis by MGLL,[1],not hydrolyzed
same,soluble in aqueous buffer at concentrations up to,[2]; aqueous buffer,up to 100 μM
same,soluble in detergent supplemented buffer at concentrations up to,"[2]; buffer with CHAPS, 10 mM",up to 500 μM
same,"QStE hydrolysis by TgPPT1, specificity panel",TgPPT1,readily hydrolyzed
same,"catalytic efficiency for QStE compared to QSE, times greater",[3],10-30 times
same,QStE hydrolysis by PLA2,phospholipase A2 (PLA2),not hydrolyzed
same,substrate processing by mouse liver lysates,mouse liver lysates,robust processing
same,"QStE hydrolysis by APT1, specificity panel",HsAPT1,readily hydrolyzed
